Data reported in ChEMBL document CHEMBL1138764, “Resistance-modifying agents. 11.(1) Pyrimido[5,4-d]pyrimidine modulators of antitumor drug activity. Synthesis and structure-activity relationships for nucleoside transport inhibition and binding to alpha1-acid glycoprotein” (J Med Chem, 2004).
“And” between values parts separate entries of the source, which are not always exact repeats. Equal values may be shown once. The source made the active and inactive calls. The calls are words filed in the database; no cut-off is given here.

Assays:
L1210 [1] = assay: Inhibition of [3H]thymidine uptake in L1210 cells at 1 uM; format: functional; conditions: Mus musculus
How it was run: (§1)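 ³H-thymidine uptake into L1210 leukaemia cells measured by a modified rapid-mixing technique with inhibitor-stop. Values are mean ± SD of three or more separate determinations. IC50 is interpolated from concentration–inhibition curves.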

L1210 [2] = assay: Inhibition of [3H]thymidine uptake in L1210 cells at 10 uM; format: functional; conditions: Mus musculus; how it was run: as §1
L1210 [3] = assay: Inhibition of [3H]thymidine uptake in L1210 cells in the presence of 5 mg/mL human AGP at 1 uM; format: functional, Mus musculus
How it was run: (§2)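 Rapid-mixing, inhibitor-stop ³H-thymidine uptake into L1210 leukaemia cells run with 5 mg/mL human AGP present. Values are mean ± SD of three or more separate determinations. Significance of the difference from inhibition without AGP is taken at p ≤ 0.05.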

L1210 [4] = assay: Tested for the reduction in inhibition of [3H]thymidine uptake in L1210 cells in the presence of 5 mg/mL human AGP; format: functional, Mus musculus; how it was run: as §2
L1210 [5] = assay: Inhibition of [3H]thymidine uptake in L1210 cells; format: functional, cell-based; conditions: Mus musculus; how it was run: as §1
L1210 [6] = assay: Compound was tested for the inhibition of [3H]thymidine uptake in L1210 cells at 0.1 uM; format: functional; conditions: Mus musculus; how it was run: as §1
L1210 [7] = assay: Inhibition of [3H]-thymidine uptake in L1210 cells in the presence of 5 mg/mL human AGP at 10 uM; format: functional, Mus musculus; how it was run: as §2
L1210 [8] = assay: Compound was tested for the inhibition of [3H]thymidine uptake in L1210 cells at 100 uM; format: functional; conditions: Mus musculus; how it was run: as §1

SMILES	inhibition at 1 µM (L1210 [1]) [%]	inhibition at 10 µM (L1210 [2]) [%]	Inhibition (L1210 [3]) [%]	Reduction (L1210 [4])	IC50 (L1210 [5]) [µM]	further results
COc1ccc(CNc2nc(OC[C@@H](C)O)nc3c(NCc4ccc(OC)cc4)nc(OC[C@H](C)O)nc23)cc1	68					
COC[C@H](COc1nc(N2CCCCC2)c2nc(OC[C@H](COC)OC)nc(N3CCCCC3)c2n1)OC		100				
CN(Cc1ccccc1)c1nc(OCCO)nc2c(N(C)Cc3ccccc3)nc(OCCO)nc12	49	87	22	55%	0.8	
C[C@H](O)COc1nc(N2CCCCC2)c2nc(OC[C@@H](C)O)nc(N3CCCCC3)c2n1	47	92	20	55%	0.9	
COCCOc1nc(N(C)Cc2ccccc2)c2nc(OCCOC)nc(N(C)Cc3ccccc3)c2n1	17	68			3.8	
CCN(CC)c1nc(N2CCCCC2)c2nc(N(CC)CC)nc(N3CCCCC3)c2n1						inhibition (L1210 [2]): inactive
OCCCOc1nc(N2CCCCC2)c2nc(OCCCO)nc(N3CCCCC3)c2n1	35	76				
CC(O)CNc1nc(NCc2ccccc2)c2nc(NCC(C)O)nc(NCc3ccccc3)c2n1 (centres undefined)	33	84			3	
COc1ccc(CN(C)c2nc(OCCCO)nc3c(N(C)Cc4ccc(OC)cc4)nc(OCCCO)nc23)cc1	78		32	59%	0.22	inhibition at 0.1 µM (L1210 [6]): 38%
COCCOc1nc(NCc2ccccc2)c2nc(OCCOC)nc(NCc3ccccc3)c2n1	31	78			2.4	
COc1ccc(CN(C)c2nc(NCC(C)O)nc3c(N(C)Cc4ccc(OC)cc4)nc(NCC(C)O)nc23)cc1 (centres undefined)	39		5	86%		
CC(O)CNc1nc(N(C)Cc2ccccc2)c2nc(NCC(C)O)nc(N(C)Cc3ccccc3)c2n1 (centres undefined)	56		12	77%	0.7	inhibition at 0.1 µM (L1210 [6]): 24%
COc1ccc(CNc2nc(OCCO)nc3c(NCc4ccc(OC)c(OC)c4)nc(OCCO)nc23)cc1OC	56		30	46%		
COc1ccc(CN(C)c2nc(N(CCO)CCO)nc3c(N(C)Cc4ccc(OC)cc4)nc(N(CCO)CCO)nc23)cc1	71		40	46%	0.84	inhibition at 0.1 µM (L1210 [6]): 27%
COCC(COc1nc(N2CCCCC2)c2nc(OCC(COC)OC)nc(N3CCCCC3)c2n1)OC (centres undefined)	38	87		36%	1.88	Inhibition (L1210 [7]): 56%
COc1ccc(CNc2nc(NCCO)nc3c(NCc4ccc(OC)c(OC)c4)nc(NCCO)nc23)cc1OC	62		44	23%	0.5	inhibition at 0.1 µM (L1210 [6]): 29%
OCCOc1nc(N2CCCCC2)c2nc(OCCO)nc(N3CCCCC3)c2n1	13				6.3	
CCCOc1nc(N(C)Cc2ccccc2)c2nc(OCCC)nc(N(C)Cc3ccccc3)c2n1		8				
COCC(C)Oc1nc(N2CCCCC2)c2nc(OC(C)COC)nc(N3CCCCC3)c2n1 (centres undefined)		62				inhibition at 100 µM (L1210 [8]): 96%
Clc1nc(NCc2ccccc2)c2nc(Cl)nc(NCc3ccccc3)c2n1						inhibition (L1210 [8]): inactive
OCCN(CCO)c1nc(N2CCCC(O)C2)c2nc(N(CCO)CCO)nc(N3CCCC(O)C3)c2n1 (centres undefined)	28	50			2.6	
CC1(C)OC[C@H](COc2nc(N3CCCCC3)c3nc(OC[C@H]4COC(C)(C)O4)nc(N4CCCCC4)c3n2)O1	47	87		29%	1.1	Inhibition (L1210 [7]): 62%
OCCN(CCO)c1nc(N2CCCCC2)nc2c(N(CCO)CCO)nc(N3CCCCC3)nc12	34	74				
COc1ccc(CN(C)c2nc(NCCO)nc3c(N(C)Cc4ccc(OC)c(OC)c4)nc(NCCO)nc23)cc1OC	57	84				
COCCOc1nc(N(Cc2ccccc2)Cc2ccccc2)c2nc(OCCOC)nc(N(Cc3ccccc3)Cc3ccccc3)c2n1	9	15				
c1nc(N2CCCCC2)c2ncnc(N3CCCCC3)c2n1						inhibition (L1210 [8]): inactive
OCCN(CCO)c1nc(NCc2ccc(Cl)cc2)c2nc(N(CCO)CCO)nc(NCc3ccc(Cl)cc3)c2n1	53	92			1.1	

SMILES	inhibition at 1 µM (L1210 [1]) [%]	inhibition at 10 µM (L1210 [2]) [%]	Inhibition (L1210 [3]) [%]	Reduction (L1210 [4])	IC50 (L1210 [5]) [µM]	further results
COc1ccc(CNc2nc(N(CCO)CCO)nc3c(NCc4ccc(OC)cc4)nc(N(CCO)CCO)nc23)cc1	65	96		29%	0.25	
C[C@H](O)COc1nc(N(C)Cc2ccccc2)c2nc(OC[C@@H](C)O)nc(N(C)Cc3ccccc3)c2n1	55		9	84%		
OCCN(CCO)c1nc(N2CCc3ccccc3C2)c2nc(N(CCO)CCO)nc(N3CCc4ccccc4C3)c2n1	72	100		31%	0.72	
COc1ccc(CNc2nc(NCC(C)O)nc3c(NCc4ccc(OC)c(OC)c4)nc(NCC(C)O)nc23)cc1OC (centres undefined)	83		73	12%	0.4	inhibition at 0.1 µM (L1210 [6]): 38%
COc1ccc(CNc2nc(N(CCO)CCO)nc3c(NCc4ccc(OC)c(OC)c4)nc(N(CCO)CCO)nc23)cc1OC	73	98	53	25%	0.27	
OCCN(CCO)c1nc(N2CCCCC2)c2nc(N(CCO)CCO)nc(N3CCCCC3)c2n1 [DIPYRIDAMOLE]				87% and 96%	0.34	
OCC(O)CNc1nc(N2CCCCC2)c2nc(NCC(O)CO)nc(N3CCCCC3)c2n1 (centres undefined)	18	55		64%	3.7	Inhibition (L1210 [7]): 20%
CCC(C)COc1nc(N2CCCCC2)c2nc(OCC(C)CC)nc(N3CCCCC3)c2n1 (centres undefined)						inhibition (L1210 [2]): inactive
COc1ccc(CN(C)c2nc(OCCO)nc3c(N(C)Cc4ccc(OC)cc4)nc(OCCO)nc23)cc1	74		17	77%	0.43	inhibition at 0.1 µM (L1210 [6]): 27%
COc1ccc(CN(C)c2nc(OCCCO)nc3c(N(C)Cc4ccc(OC)c(OC)c4)nc(OCCCO)nc23)cc1OC	54				0.75	
COCCN(CCOC)c1nc(N2CCCCC2)c2nc(N(CCOC)CCOC)nc(N3CCCCC3)c2n1	29	86		50%	2.07	
COc1ccc(CNc2nc(NCC(C)O)nc3c(NCc4ccc(OC)cc4)nc(NCC(C)O)nc23)cc1 (centres undefined)	58		32	45%	0.7	inhibition at 0.1 µM (L1210 [6]): 21%
OCC(O)COc1nc(N2CCCCC2)c2nc(OC[C@H](O)CO)nc(N3CCCCC3)c2n1 (some centres undefined)		32				inhibition at 100 µM (L1210 [8]): 87%
CCCOc1nc(N2CCCCC2)c2nc(OCCC)nc(N3CCCCC3)c2n1		37			52	inhibition at 100 µM (L1210 [8]): 60%
COCCOc1nc(N2CCCCC2)c2nc(OCCOC)nc(N3CCCCC3)c2n1	20	63			4.6	
COc1ccc(CNc2nc(NCCO)nc3c(NCc4ccc(OC)cc4)nc(NCCO)nc23)cc1	56		35	40%	0.93	inhibition at 0.1 µM (L1210 [6]): 10%
CC(C)Oc1nc(N2CCCCC2)c2nc(OC(C)C)nc(N3CCCCC3)c2n1		23				
OCCNc1nc(NCc2ccccc2)c2nc(NCCO)nc(NCc3ccccc3)c2n1	46				0.75	
COc1ccc(CN(C)c2nc(NCC(C)O)nc3c(N(C)Cc4ccc(OC)c(OC)c4)nc(NCC(C)O)nc23)cc1OC (centres undefined)	73		57	22%		
c1ccc(CNc2ncnc3c(NCc4ccccc4)ncnc23)cc1		40				
OCCN(CCO)c1nc(NCc2ccc3c(c2)OCO3)c2nc(N(CCO)CCO)nc(NCc3ccc4c(c3)OCO4)c2n1	73		47	36%		
CN(Cc1ccccc1)c1nc(OCCCO)nc2c(N(C)Cc3ccccc3)nc(OCCCO)nc12	52	77			1.4	
COc1ccc(CNc2nc(OCCCO)nc3c(NCc4ccc(OC)c(OC)c4)nc(OCCCO)nc23)cc1OC	71		47	34%		
Clc1nc(Cl)c2nc(Cl)nc(Cl)c2n1						inhibition (L1210 [8]): inactive
COc1ccc(CNc2nc(OCCCO)nc3c(NCc4ccc(OC)cc4)nc(OCCCO)nc23)cc1	63			21%	0.46	
OCCN(CCO)c1nc(NCc2ccc(C(F)(F)F)cc2)c2nc(N(CCO)CCO)nc(NCc3ccc(C(F)(F)F)cc3)c2n1	32	60				
